Calls of active or inactive are those of the source. The calls are words filed in the database; no cut-off is given here.
Assays:
[1] = system: A-375; assay: Cell cycle arrest in human A375 cells assessed as accumulation at G2/M phase at 50 nM after 24 hrs using propidium iodide staining by flow cytometry analysis (reference value: 4 +/- 0.5%); assay type: functional
Outline: (§1)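 Cells treated with test agents for 24 h, then cell cycle distribution measured by flow cytometry; G2/M fraction compared with a vehicle-treated control group; N = 3.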

[2] = system: M14; assay: Cytotoxicity against human M14 cells after 48 hrs by MTS assay; assay type: functional, cell-based; conditions: M14, 48 h
[3] = Cytotoxicity against human M14/LCC6R1 cells after 48 hrs by MTS assay; assay type: functional, cell-based; conditions: M14/LCC6R1, 48 h
[4] = system: PC-3; assay: Cytotoxicity against human paclitaxel-resistant PC3 cells after 48 hrs by MTS assay; assay type: functional, cell-based; conditions: PC-3, 48 h
[5] = Half life in human liver microsomes at 2 uM by LC-MS/MS analysis; assay type: ADME
[6] = system: A-375; assay: Cell cycle arrest in human A375 cells at 10 nM after 24 hrs using propidium iodide staining by flow cytometry analysis; assay type: functional, cell-based; outline: as §1
[7] = target: Tubulin (Sus scrofa) (UniProt P02554+P02550); assay: Inhibition of porcine tubulin polymerization measured every 1 min for 60 mins; assay type: protein assay
Outline: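 In vitro microtubule polymerization run with test agents at 5 or 10 μM. Vehicle, paclitaxel (5 μM) and colchicine (5 μM) were run as controls under the same conditions. Curves are from a representative experiment.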

[8] = system: DU-145; assay: Cytotoxicity against human DU145 cells after 48 hrs by MTS assay; assay type: functional, cell-based; conditions: DU-145, 48 h
[9] = system: DU-145; assay: Cytotoxicity against human paclitaxel-resistant DU145 cells after 48 hrs by MTS assay; assay type: functional, cell-based; conditions: DU-145, 48 h
[10] = Half life in mouse liver microsomes at 2 uM by LC-MS/MS analysis; assay type: ADME
[11] = system: PC-3; assay: Cytotoxicity against human PC3 cells after 48 hrs by MTS assay; assay type: functional, cell-based; conditions: PC-3, 48 h
[12] = system: A-375; assay: Cytotoxicity against human A375 cells after 48 hrs by MTS assay; assay type: functional, cell-based; conditions: A-375, 48 h
[13] = system: PC-3; assay: Cell cycle arrest in human PC3 cells assessed as accumulation at G2/M phase at 10 nM after 24 hrs using propidium iodide staining by flow cytometry analysis; assay type: functional, cell-based; outline: as §1
[14] = Cytotoxicity against human WM164 cells after 48 hrs by MTS assay; assay type: functional, cell-based; conditions: WM164, 48 h
[15] = Cytotoxicity against human PPC1 cells after 48 hrs by MTS assay; assay type: functional, cell-based; conditions: PPC-1, 48 h
[16] = system: LNCaP; assay: Cytotoxicity against human LNCAP cells after 48 hrs by MTS assay; assay type: functional, cell-based
[17] = Lipophilicity, log P of the compound; assay type: physicochemical; conditions: octanol/water

Tubulin (Sus scrofa), sequence (P02550 whole entry, looked up): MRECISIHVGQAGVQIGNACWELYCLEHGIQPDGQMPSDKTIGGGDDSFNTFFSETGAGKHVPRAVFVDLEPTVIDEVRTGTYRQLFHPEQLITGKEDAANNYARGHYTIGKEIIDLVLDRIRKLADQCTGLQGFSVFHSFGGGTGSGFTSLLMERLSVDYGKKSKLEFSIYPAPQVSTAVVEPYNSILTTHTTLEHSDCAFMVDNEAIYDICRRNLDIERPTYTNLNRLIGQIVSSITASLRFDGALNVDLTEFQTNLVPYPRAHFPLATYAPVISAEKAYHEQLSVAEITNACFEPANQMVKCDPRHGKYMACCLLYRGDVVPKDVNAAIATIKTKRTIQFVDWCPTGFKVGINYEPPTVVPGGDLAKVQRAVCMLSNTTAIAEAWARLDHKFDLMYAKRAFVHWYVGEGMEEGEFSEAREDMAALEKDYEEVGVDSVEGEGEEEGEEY
Tubulin (Sus scrofa), sequence (P02554 whole entry, looked up): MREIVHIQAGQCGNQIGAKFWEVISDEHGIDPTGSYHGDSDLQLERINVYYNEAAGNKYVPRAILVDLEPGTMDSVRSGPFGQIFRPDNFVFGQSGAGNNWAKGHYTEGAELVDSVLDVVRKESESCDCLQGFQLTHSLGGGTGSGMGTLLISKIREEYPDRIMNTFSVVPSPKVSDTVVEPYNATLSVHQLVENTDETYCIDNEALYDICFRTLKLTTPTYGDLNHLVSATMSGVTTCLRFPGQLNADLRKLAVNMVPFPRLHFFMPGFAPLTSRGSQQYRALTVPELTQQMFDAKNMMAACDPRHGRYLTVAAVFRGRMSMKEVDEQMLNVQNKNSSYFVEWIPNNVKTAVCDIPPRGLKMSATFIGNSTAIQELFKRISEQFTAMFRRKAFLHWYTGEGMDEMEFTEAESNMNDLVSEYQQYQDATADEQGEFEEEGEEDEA

half-life at 2 µM [5]	inhibition [7]	half-life at 2 µM [10]	logP [17]	Compound	Activity [1]	IC50 [2]	IC50 [3]	IC50 [4]	Activity [6]	IC50 [8]	IC50 [9]	IC50 [11]	IC50 [12]	Activity [13]	IC50 [14]	IC50 [15]	IC50 [16]
56.3 min	Dose-dependent effect	27.7 min	–	COc1cc(-c2nccc3[nH]c(-c4ccc5cc[nH]c5c4)nc23)cc(OC)c1OC	65.9%	16 nM	53 nM	13 nM	inactive	12 nM	12 nM	8 nM	3 nM	Active	–	–	–
33.1 min	Dose-dependent effect	10.5 min	–	COc1cc(-c2nccc3[nH]c(-c4cccc5[nH]ccc45)nc23)cc(OC)c1OC	42%	14 nM	25 nM	12 nM	inactive	14 nM	17 nM	7 nM	3 nM	Active	–	–	–
–	–	–	–	COc1cc(-c2nccc3c2NC(c2cccc4cc[nH]c24)N3)cc(OC)c1OC (stereo not drawn)	–	1060 nM	975 nM	689 nM	–	2540 nM	3660 nM	1240 nM	984 nM	–	–	–	–
45.4 min	–	16.1 min	–	COc1cc(-c2nccc3[nH]c(-c4ccc5[nH]ccc5c4)nc23)cc(OC)c1OC	–	53 nM	116 nM	34 nM	–	121 nM	164 nM	27 nM	22 nM	–	–	–	–
–	–	–	–	c1cc2ccc(-c3ccc4[nH]ccc4c3)cc2c(-c2ccc3[nH]ccc3c2)n1	–	111 nM	–	–	–	113 nM	–	72 nM	93 nM	–	147 nM	48 nM	98 nM
–	–	–	–	COc1cc(-c2nccc3[nH]c(-c4cccc5ccn(S(=O)(=O)c6ccccc6)c45)nc23)cc(OC)c1OC	–	471 nM	545 nM	525 nM	–	1030 nM	> 30000 nM	623 nM	551 nM	–	–	–	–
–	–	–	–	COc1cc(-c2nccc3[nH]c(-c4cccc5c4ccn5S(=O)(=O)c4ccccc4)nc23)cc(OC)c1OC	–	670 nM	730 nM	570 nM	–	406 nM	325 nM	956 nM	263 nM	–	–	–	–
24 min	–	–	4.14	COc1cc(C(=O)c2cccc(-c3cc4ccccc4[nH]3)c2)cc(OC)c1OC	–	–	–	–	–	–	–	28.2 nM	–	–	–	–	–
–	–	–	–	COc1cc(-c2nccc3[nH]c(-c4cccc5cc[nH]c45)nc23)cc(OC)c1OC	–	28 nM	53 nM	65 nM	–	177 nM	> 30000 nM	43 nM	24 nM	–	–	–	–
30.7 min	–	2 min	–	Fc1ccc(-c2nccc3ccc(-c4ccc5[nH]ccc5c4)cc23)cc1	–	49 nM	–	–	–	47 nM	–	26 nM	66 nM	–	33 nM	28 nM	38 nM
–	–	–	–	COc1cc(-c2ccc3ccnc(-c4cc(OC)c(OC)c(OC)c4)c3c2)cc(OC)c1OC	–	9740 nM	–	–	–	–	–	–	10700 nM	–	6670 nM	–	–
–	–	–	–	O=S(=O)(c1ccccc1)n1ccc2c(-c3nc4c(Br)nccc4[nH]3)cccc21	–	> 30000 nM	> 30000 nM	> 30000 nM	–	> 30000 nM	> 30000 nM	> 30000 nM	> 30000 nM	–	–	–	–
–	–	–	–	COc1cc(-c2nccc3[nH]c(-c4cc5ccccc5[nH]4)nc23)cc(OC)c1OC	–	164 nM	191 nM	120 nM	–	1700 nM	2040 nM	170 nM	175 nM	–	–	–	–
–	–	–	–	COc1cc(-c2nccc3[nH]c(-c4c[nH]c5ccccc45)nc23)cc(OC)c1OC	–	26 nM	88 nM	7 nM	–	222 nM	74 nM	27 nM	16 nM	–	–	–	–
–	–	–	–	Fc1ccc(-c2ccc3ccnc(-c4ccc(F)cc4)c3c2)cc1	–	> 30000 nM	–	–	–	> 30000 nM	–	> 30000 nM	> 30000 nM	–	> 30000 nM	> 30000 nM	> 30000 nM
38.9 min	–	2.1 min	4.63	COc1cc(-c2nccc3ccc(-c4ccc5[nH]ccc5c4)cc23)cc(OC)c1OC	–	74 nM	–	–	–	92 nM	–	64 nM	929 nM	–	227 nM	61 nM	81 nM
